Assay outcomes as filed in PubChem BioAssay.
Only some compounds are listed: those with a hit (about 3.7% of all), similar ones and a draw of the others.
hERG rescue: compounds protecting human hERG from proarrhythmic drug block; activation (rescue from dofetilide block), less the hit threshold, % at 10 µM; 0.51% of 310,000 active; CHO-hERG, FluxOR thallium flux, dofetilide IC70 present; Q12809;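 active = activation above the mean of controls blocked by dofetilide plus 5 SD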;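 note: thallium influx through hERG after potassium depolarization seen as dye fluorescence rise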
KCNQ1 inh: human KCNQ1 channel inhibition; P51787; CHO-K1 KCNQ1, FluxOR thallium flux fluorescence; hits give high values; B-score at 10 µM; 1.3% of 310,000 active; AID 2642;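 active = compounds whose thallium flux B-score, printed positive for inhibition, exceeds three library SD while starting fluorescence stays within three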;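 note: channel opened by potassium depolarization with thallium stimulus after 20 min compound exposure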
KCNQ1 pot: human KCNQ1 channel potentiation or activation | 0.35% of 310,000 active | B-score at 10 µM | P51787 | CHO-K1 KCNQ1, thallium flux FluxOR fluorescence; hits give high values;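 active = fluorescence ratio B-score, a plate-corrected score, at least three library SD, with initial intensity B-score within 5 SD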
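Schedule – 37 °C overnight plating, 90-min dark dye load, 20-min compound pretreatment · System – stable KCNQ1 CHO-K1 line · Probe or stimulus – thallium- and potassium-containing depolarizing buffer · Measured by – kinetic FluxOR fluorescence, 10 s baseline plus 110 s post-stimulus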
Kir21 block: inhibitors of mouse Kir2.1 inward-rectifier potassium channel; P35561; HEK293-Kir2.1, FluxOR thallium flux fluorescence; hits give low values; B-score at 10 µM; 0.85% of 310,000 active;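 active = fluorescence ratio B-score at or below minus 3 SD of library scores, with starting-brightness B-score within 2 SD, cut at about -4.2 in these data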;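 note: channel flux triggered by added potassium and thallium sulfate stimulus; B-score of peak minus minimum fluorescence over baseline after thallium stimulus; more negative B-score means stronger Kir2.1 block with less thallium influx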
KCNK9 block: inhibitors of human KCNK9 two-pore domain potassium channel; B-score at 10 µM; Q9NPC2; HEK293 KCNK9, FluxOR thallium flux fluorescence; hits give low values; 1.2% of 310,000 active;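 active = ratio B-score over 3 SD below the library mean, with starting fluorescence within 5 SD of its mean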;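 note: negative B-score means less thallium flux so channel inhibition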
Target sequence (Q9NPC2 whole entry, looked up, the tested form may be a part): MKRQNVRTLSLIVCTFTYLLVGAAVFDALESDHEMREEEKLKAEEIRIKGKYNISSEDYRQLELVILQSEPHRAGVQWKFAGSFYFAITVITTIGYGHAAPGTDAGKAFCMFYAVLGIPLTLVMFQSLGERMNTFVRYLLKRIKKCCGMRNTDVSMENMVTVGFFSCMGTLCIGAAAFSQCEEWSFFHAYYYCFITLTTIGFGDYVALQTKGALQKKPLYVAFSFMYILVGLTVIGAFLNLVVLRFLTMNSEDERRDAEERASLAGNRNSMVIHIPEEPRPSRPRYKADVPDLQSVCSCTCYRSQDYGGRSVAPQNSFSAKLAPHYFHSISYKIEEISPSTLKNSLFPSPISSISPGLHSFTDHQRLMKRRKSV
KCNK3 block: human KCNK3 channel inhibition, primary screen | B-score at 10 µM | AID 602410 | CHO-KCNK3 thallium flux, FluxOR fluorescence; hits give low values | 0.84% of 340,000 active | O14649;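 active = B-score under library mean minus 4 SD, starting fluorescence ratio at most library mean plus 5 SD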;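 note: more negative B-score means stronger inhibition of thallium flux through KCNK3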
Target sequence (O14649 whole entry, looked up): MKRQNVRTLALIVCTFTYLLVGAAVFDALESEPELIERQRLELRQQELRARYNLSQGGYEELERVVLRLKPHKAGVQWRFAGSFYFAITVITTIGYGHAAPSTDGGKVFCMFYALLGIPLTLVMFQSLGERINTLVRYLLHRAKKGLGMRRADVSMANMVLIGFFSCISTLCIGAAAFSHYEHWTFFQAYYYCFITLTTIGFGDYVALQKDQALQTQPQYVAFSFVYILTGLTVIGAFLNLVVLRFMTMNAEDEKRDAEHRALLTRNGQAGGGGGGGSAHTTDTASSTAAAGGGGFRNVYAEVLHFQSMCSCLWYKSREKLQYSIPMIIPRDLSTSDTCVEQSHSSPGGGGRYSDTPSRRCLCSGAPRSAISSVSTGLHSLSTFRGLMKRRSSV
KCNK9 inh conf: human KCNK9 inhibitor confirmation. shares compounds with KCNK9 block. HEK293 KCNK9 cells, FluxOR thallium flux fluorescence. inhibition, % at 10 µM. 43% of 4,900 active. AID 492992;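 active = thallium signal inhibited by more than 5 SD of the compound-free buffer control wells, on both duplicate plates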
Kir2-1 spec: mouse Kir2.1 off-target activity of KCNK9 modulators. shares compounds with KCNK9 block. Kir2.1 cells, FluxOR thallium flux fluorescence. inhibition, % at 10 µM. 4% of 4,900 active. AID 492993;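 active = thallium signal drop more than 5 SD beyond the mean of the no-compound control wells, seen in both duplicate plates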;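 note: signal is fluorescence rise after thallium addition divided by baseline fluorescence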
KCNK9 uninduced: second counter-screen for KCNK9 modulators: effect in non-induced cells; 40% of 4,900 active; non-induced KCNK9-HEK293, FluxOR thallium flux; AID 492997; inhibition, % at 10 µM; shares compounds with KCNK9 block;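 active = thallium signal drop beyond 5 SD of the untreated control mean, on both duplicate plates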
KCNK3 inh conf: human KCNK3 channel inhibition, confirmation assay; ratio percent of control, % at 10 µM; 99% of 2,400 active; AID 651638; shares compounds with KCNK3 block; CHO-KCNK3 thallium flux, FluxOR fluorescence; 0% buffer, 100% carvedilol maximal block;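 active = ratio percent of control, averaged over triplicates, above buffer control mean plus 5 SD, cut at about 64% in these data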;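 note: ratio is the fluorescence rise from min to max over baseline after thallium stimulus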
KCNK3 uninduced: KCNK3 inhibitor counter-screen hit in non-induced cells | shares compounds with KCNK3 block | non-induced KCNK3 parental cells, FluxOR thallium flux; hits give low values | thallium flux ratio (lower = more inhibition) at 10 µM | 40% of 2,400 active;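 active = thallium flux ratio, averaged over three wells, more than 5 SD below the buffer control mean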;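 note: host cells are CHO cells without KCNK3 induction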
Of the large screens only hits and unclear results are named; the others gave an inactive call (follow-up assays come after a bar, where shown).

Cc1nn(Cc2ccc(C(=O)Nc3ccc(C(=O)OC(C)C)cc3)o2)c(C)c1Cl	KCNK9 block -10, KCNK3 block -9.5 | KCNK9 inh conf 56% | Kir2-1 spec inactive | KCNK9 uninduced inactive | KCNK3 inh conf 107 | KCNK3 uninduced inactive
COc1cc2c(c3oc(-c4ccccc4)cc(=O)c13)C=CC(C)(C)O2	KCNK9 block -9.4, KCNK3 block -8.8 | KCNK9 inh conf 44% | Kir2-1 spec inactive | KCNK9 uninduced inactive | KCNK3 inh conf 122 | KCNK3 uninduced 0.14
Cc1cc2nnc(SC3CCCCN(C(=O)c4ccc(F)cc4)C3=O)n2c2ccccc12 (stereo not given)	none | KCNK9 inh conf inactive | Kir2-1 spec inactive | KCNK9 uninduced inactive
CC(C)c1ccccc1NC(=O)COC(=O)c1c2c(nc3ccccc13)CCN(Cc1ccccc1)C2	KCNK9 block -12, KCNK3 block -9.7 | KCNK9 inh conf 66% | Kir2-1 spec inactive | KCNK9 uninduced inactive | KCNK3 inh conf 132 | KCNK3 uninduced 0.14
CCC(=O)c1ccc(OCC(=O)OCC(=O)NCC2CCCCC2)cc1	none
COc1ccccc1C1CCN(Cc2ccc(Cl)c(Cl)c2)CC1	none | KCNK9 inh conf inactive | Kir2-1 spec inactive | KCNK9 uninduced inactive
COc1cc(/C=C2\C(=N)N3N=C(S(C)(=O)=O)SC3=NC2=O)cc(OC)c1OCCOc1ccc(C)cc1	KCNK3 block -12 | KCNK9 inh conf inactive | Kir2-1 spec inactive | KCNK9 uninduced inactive | KCNK3 inh conf 99 | KCNK3 uninduced 0.14
COc1ccc(NC(=O)/C(C#N)=C\c2ccc(N3CCOCC3)o2)cc1	KCNQ1 inh 10, KCNK9 block -8.7, KCNK3 block -12 | KCNK9 inh conf 48% | Kir2-1 spec 36% | KCNK9 uninduced 76% | KCNK3 inh conf 132 | KCNK3 uninduced 0.091
CCc1cc(=O)oc2cc(C)cc(OCC(=O)N3CCC(C(=O)NC(C)C)(c4ccccc4)CC3)c12	KCNK9 block -19, KCNK3 block -14 | KCNK9 inh conf 65% | Kir2-1 spec inactive | KCNK9 uninduced 26% | KCNK3 inh conf 100 | KCNK3 uninduced inactive
CCOC(=O)C1(Cc2ccccc2C(F)(F)F)CCN(Cc2ccc(COC)o2)CC1	none | KCNK9 inh conf inactive | Kir2-1 spec inactive | KCNK9 uninduced inactive
COc1cc(CO)cc(Br)c1OCC(=O)Nc1cccc2ccccc12	none
CCOC(=O)c1cc(-c2ccc(Cl)cc2)nc2c1c(C)nn2CCC#N	KCNK9 block -13, KCNK3 block -9.3 | KCNK9 inh conf 52% | Kir2-1 spec inactive | KCNK9 uninduced 32% | KCNK3 inh conf 125 | KCNK3 uninduced 0.13
O=C(c1ccco1)N(CCC(c1ccccc1)c1ccco1)Cc1ccc(F)cc1 (stereo not given)	Kir21 block -4.4, KCNK9 block -14, KCNK3 block -11 | KCNK9 inh conf 66% | Kir2-1 spec 40% | KCNK9 uninduced 31% | KCNK3 inh conf 95 | KCNK3 uninduced 0.15
COc1ccc(/C=N/NC(=O)c2ccccc2OCc2ccccc2)c(OC)c1	KCNQ1 inh 11, KCNK9 block -21, KCNK3 block -12 | KCNK9 inh conf 72% | Kir2-1 spec inactive | KCNK9 uninduced inactive | KCNK3 inh conf 126 | KCNK3 uninduced 0.14
O=C(O)CN1C(=O)/C(=C\c2ccccc2OCc2ccc(Cl)cc2)SC1=S	none | KCNK9 inh conf inactive | Kir2-1 spec inactive | KCNK9 uninduced inactive
CC(C)(C)OC(=O)C[C@@H]1C/C=C\C[C@@H](CC(=O)N[C@@H](CO)Cc2ccccc2)C(=O)NC[C@@H](c2ccccc2)OC1=O	none (no result: hERG rescue, KCNQ1 inh, KCNQ1 pot, Kir21 block, KCNK9 block)
CC(C)C1=NN(C(=O)c2cccnc2)C(O)(C(F)(F)F)C1 (stereo not given)	none
Cc1cccc(Oc2nc(CN3CCOCC3)nc3sc4c(c23)CCCC4)c1	none | KCNK9 inh conf inactive | Kir2-1 spec inactive | KCNK9 uninduced inactive
COc1ccc(NC(=O)CN2CCN(c3ccccc3Cl)CC2)cc1	none | KCNK9 inh conf inactive | Kir2-1 spec inactive | KCNK9 uninduced inactive
CCCN1C(=O)/C(=C\c2ccncc2)SC1=Nc1ccccc1	none | KCNK9 inh conf inactive | Kir2-1 spec inactive | KCNK9 uninduced inactive
CCCCCCN=C1CC(C)(C)CC(=O)/C1=C(/O)CCC	KCNK9 block -18, KCNK3 block -10 | KCNK9 inh conf 66% | Kir2-1 spec inactive | KCNK9 uninduced 40% | KCNK3 inh conf 94 | KCNK3 uninduced inactive
CC(CCc1ccco1)NC(=O)c1cc2c(-c3ccccc3F)nn(C)c2s1 (stereo not given)	KCNK9 block -8.4, KCNK3 block -13 | KCNK9 inh conf 28% | Kir2-1 spec inactive | KCNK9 uninduced inactive | KCNK3 inh conf 120 | KCNK3 uninduced 0.14
COc1cc(C)c(/C=C(\C#N)C(=O)Nc2cccc(C)c2)cc1C(C)C	none | KCNK9 inh conf inactive | Kir2-1 spec inactive | KCNK9 uninduced inactive
O=C(c1c(F)cccc1F)N(C1CCCCC1)C1CCCCC1	KCNK9 block -12, KCNK3 block -12 | KCNK9 inh conf 68% | Kir2-1 spec inactive | KCNK9 uninduced 28% | KCNK3 inh conf 133 | KCNK3 uninduced 0.12
O=C1c2ccccc2C(Nc2ccc3c(c2)OCCO3)N1c1ccccn1 (stereo not given)	KCNK9 block -15, KCNK3 block -9.6 | KCNK9 inh conf 52% | Kir2-1 spec inactive | KCNK9 uninduced 47% | KCNK3 inh conf 103 | KCNK3 uninduced inactive
O=C(Cc1cccs1)Nc1cccc(-c2nnc(-c3ccco3)o2)c1	KCNK9 block -9.3, KCNK3 block -10 | KCNK9 inh conf inactive | Kir2-1 spec inactive | KCNK9 uninduced 26% | KCNK3 inh conf 115 | KCNK3 uninduced inactive
CC1(C)Cc2cccc(OCC(=O)OCC(=O)c3ccccc3)c2O1	none (no result: hERG rescue, KCNQ1 inh, KCNQ1 pot, Kir21 block, KCNK9 block)
O=C(c1ccc2ccccc2c1)C1CCCN(C(=O)c2cnccn2)C1 (stereo not given)	none | KCNK9 inh conf inactive | Kir2-1 spec inactive | KCNK9 uninduced inactive
Cc1cc(C)cc(C(=O)NC(=S)Nc2ccc(Cc3ccncc3)cc2)c1	KCNK3 block -10 | KCNK9 inh conf inactive | Kir2-1 spec inactive | KCNK9 uninduced inactive | KCNK3 inh conf 98 | KCNK3 uninduced inactive
COc1ccc(OCC(=O)NC(=S)Nc2ccccc2F)cc1	none | KCNK9 inh conf inactive | Kir2-1 spec inactive | KCNK9 uninduced inactive
CC(=O)Oc1ccc(N(C(C)=O)S(=O)(=O)c2ccc(C)cc2)c2ccccc12	none
Cc1ccc(S(=O)(=O)O/N=C2\CCCc3ccccc32)cc1	none
Cc1ccc(Cn2ccsc2=NC(=O)COC(=O)c2ccc(O)cc2O)cc1	none
CCOc1ccccc1C(=O)NCC(=O)OCCOc1cccc(Cl)c1	KCNK3 block -10 | KCNK3 inh conf 100 | KCNK3 uninduced inactive
